Results published in ChEMBL document CHEMBL1129593, “Halogenated mazindol analogs as potential inhibitors of the cocaine binding site at the dopamine transporter” (J Med Chem, 1996).

Tests used:
[1] = target: T1, Sodium-dependent dopamine transporter (Rattus norvegicus, UniProt P23977); assay: Inhibition of [3H]WIN-35428 binding to the dopamine transporter in rat brain; assay type: tissue-based
How it was run: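 Striatal tissue from male Sprague-Dawley rats (200-250 g), 0.1 mg original wet weight per tube. Nonspecific binding was defined with 30 µM (R)-(-)-cocaine. Stopped by filtration through polyethylenimine-soaked GF/B filters with three ice-cold buffer washes. Equilibrium binding analysis.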

[2] = target: T1, Sodium-dependent dopamine transporter; assay: Inhibition of [3H]dopamine uptake at the dopamine transporter in rat striatal tissue; assay type: functional, tissue-based, Striatum
How it was run: (§1)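 Crude synaptosomes were made from rat striatum: homogenised in 0.32 M sucrose, spun at 800g for 10 min, then at 27000g for 20 min. They were resuspended in Krebs-Hepes (pH 7.35) containing NaCl, KCl, KH₂PO₄, CaCl₂, MgSO₄, Hepes, glucose, ascorbic acid and nialamide. Preincubated with compound for 10 min at 30 °C, then given [³H]dopamine for 10 min and filtered.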

[3] = target: Sodium-dependent dopamine transporter (Rattus norvegicus) (UniProt P23977); assay: The ratio of uptake/binding at Dopamine transporter; assay type: functional
[4] = target: Norepinephrine transporter (Rattus norvegicus) (UniProt Q9WTR4); assay: Compound was tested for inhibition of [3H]-DMI binding at the Norepinephrine transporter in rat cortical membranes at (10e-5) M; assay type: cell membranes; conditions: Membrane; concentration not given here
[5] = target: T2, Sodium-dependent serotonin transporter (Rattus norvegicus, UniProt P31652); assay: Compound was tested for inhibition of [3H]citalopram binding at the serotonin transporter in rat fore brain membranes; assay type: cell membranes, Membrane
[6] = target: T1, Sodium-dependent dopamine transporter; assay: Compound was tested for inhibition of [3H]dopamine uptake at the dopamine transporter in rat […] tissue; assay type: tissue-based, Striatum; how it was run: as §1
[7] = target: Norepinephrine transporter (Rattus norvegicus) (UniProt Q9WTR4); assay: Compound was tested for inhibition of [3H]DMI binding at the Norepinephrine transporter in rat cortical membranes at (10e-5) M; assay type: cell membranes; conditions: Membrane; concentration not given here
[8] = target: T2, Sodium-dependent serotonin transporter; assay: Compound was tested for inhibition of [3H]5-HT reuptake at Serotonin transporter

T1 sequence (P23977 whole entry): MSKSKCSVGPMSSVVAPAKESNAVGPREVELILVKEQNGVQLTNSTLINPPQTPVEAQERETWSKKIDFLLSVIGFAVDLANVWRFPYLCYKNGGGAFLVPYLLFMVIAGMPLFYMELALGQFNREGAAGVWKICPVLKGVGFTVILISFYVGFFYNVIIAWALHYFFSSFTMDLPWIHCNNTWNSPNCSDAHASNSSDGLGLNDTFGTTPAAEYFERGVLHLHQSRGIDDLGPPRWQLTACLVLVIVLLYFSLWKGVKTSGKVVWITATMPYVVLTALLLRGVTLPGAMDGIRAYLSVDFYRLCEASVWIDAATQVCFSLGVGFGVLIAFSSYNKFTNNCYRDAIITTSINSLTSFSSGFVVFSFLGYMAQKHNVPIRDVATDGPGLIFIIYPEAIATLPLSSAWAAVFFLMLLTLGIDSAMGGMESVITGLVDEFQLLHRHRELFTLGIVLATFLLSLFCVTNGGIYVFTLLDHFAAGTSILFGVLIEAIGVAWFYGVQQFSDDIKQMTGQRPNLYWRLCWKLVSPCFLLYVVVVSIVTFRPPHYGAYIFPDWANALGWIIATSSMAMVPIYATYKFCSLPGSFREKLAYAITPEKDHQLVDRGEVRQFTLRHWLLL
Chain of Sodium-dependent dopamine transporter (Rattus norvegicus) (P23977 whole entry): as above
T2 sequence (P31652 whole entry): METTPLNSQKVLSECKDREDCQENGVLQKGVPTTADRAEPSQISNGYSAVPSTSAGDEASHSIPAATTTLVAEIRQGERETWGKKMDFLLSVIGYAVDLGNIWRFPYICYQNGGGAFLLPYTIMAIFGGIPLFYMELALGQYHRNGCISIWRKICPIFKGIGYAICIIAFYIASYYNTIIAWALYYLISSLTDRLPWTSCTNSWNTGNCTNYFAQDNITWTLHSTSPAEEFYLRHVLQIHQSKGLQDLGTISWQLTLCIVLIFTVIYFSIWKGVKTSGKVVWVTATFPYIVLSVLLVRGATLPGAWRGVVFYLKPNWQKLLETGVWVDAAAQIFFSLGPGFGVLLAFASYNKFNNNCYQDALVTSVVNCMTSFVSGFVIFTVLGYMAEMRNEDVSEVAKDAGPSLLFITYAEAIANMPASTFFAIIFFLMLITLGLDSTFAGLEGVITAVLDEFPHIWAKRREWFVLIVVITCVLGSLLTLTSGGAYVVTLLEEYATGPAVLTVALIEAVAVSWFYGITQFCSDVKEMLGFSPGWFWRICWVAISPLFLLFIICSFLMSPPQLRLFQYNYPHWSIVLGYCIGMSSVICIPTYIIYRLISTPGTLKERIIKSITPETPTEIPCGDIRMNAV
Chain of Norepinephrine transporter (Rattus norvegicus) (Q9WTR4 as listed by the source): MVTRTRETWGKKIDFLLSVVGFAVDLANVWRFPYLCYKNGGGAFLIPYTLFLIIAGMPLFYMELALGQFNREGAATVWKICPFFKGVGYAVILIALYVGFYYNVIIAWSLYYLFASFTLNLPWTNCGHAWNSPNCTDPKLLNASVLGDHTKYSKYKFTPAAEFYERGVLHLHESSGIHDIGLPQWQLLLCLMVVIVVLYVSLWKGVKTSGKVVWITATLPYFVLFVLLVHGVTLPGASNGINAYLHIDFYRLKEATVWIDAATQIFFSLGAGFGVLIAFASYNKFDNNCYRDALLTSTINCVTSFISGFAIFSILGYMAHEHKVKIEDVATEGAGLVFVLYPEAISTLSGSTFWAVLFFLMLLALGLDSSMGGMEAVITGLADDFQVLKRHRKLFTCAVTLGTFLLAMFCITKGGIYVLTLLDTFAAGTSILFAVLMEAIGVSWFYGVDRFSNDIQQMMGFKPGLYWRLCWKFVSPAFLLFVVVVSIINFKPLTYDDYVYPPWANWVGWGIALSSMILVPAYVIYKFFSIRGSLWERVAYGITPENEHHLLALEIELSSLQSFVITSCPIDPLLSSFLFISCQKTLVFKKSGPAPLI

SMILES: OC1(c2ccc(Cl)cc2Cl)c2ccccc2C2=NCCN21 (stereo not given)
- IC50 [1]: 76.5 nM
- IC50 [2]: 92 nM
- Uptake/Binding ratio [3]: 1.2

SMILES: OC1(c2ccc(F)cc2)c2ccccc2C2=NCCCN21 (stereo not given)
- IC50 [1]: 3.2 nM
- IC50 [2]: 8.5 nM

SMILES: OC1(c2ccc(Cl)cc2)c2ccccc2C2=NCCCN21 (stereo not given)
- IC50 [1]: 1.7 nM
- IC50 [2]: 1.4 nM
- Uptake/Binding ratio [3]: 0.8
- inhibition [4]: 62.8%
- IC50 [5]: 1040 nM

SMILES: OC1(c2ccc(I)cc2)c2ccccc2C2=NCCN21 (stereo not given)
- IC50 [1]: 17.2 nM
- IC50 [2]: 14 nM
- Uptake/Binding ratio [3]: 0.8

SMILES: CC1(C)CN2C(=N1)c1ccccc1C2(O)c1ccc(Cl)cc1 (stereo not given)
- IC50 [1]: 50.4 nM
- IC50 [6]: 106 nM

SMILES: OC1(c2cccc(Cl)c2)c2ccccc2C2=NCCCN21 (stereo not given)
- IC50 [1]: 1 nM
- IC50 [2]: 1.3 nM
- Uptake/Binding ratio [3]: 1.3

SMILES: OC1(c2ccccc2)c2ccccc2C2=NCCCN21 (stereo not given)
- IC50 [1]: 5.8 nM
- IC50 [2]: 18 nM
- Uptake/Binding ratio [3]: 3.1

SMILES: OC1(c2ccccc2)c2ccccc2C2=NCCN21 (stereo not given)
- IC50 [1]: 66 nM
- IC50 [2]: 124 nM
- Uptake/Binding ratio [3]: 1.9

SMILES: OC1(c2cccc(Cl)c2)c2ccccc2C2=NCCN21 (stereo not given)
- IC50 [1]: 4.3 nM
- IC50 [2]: 9.2 nM
- Uptake/Binding ratio [3]: 2.1

SMILES: OC1(c2ccccc2)c2c(Cl)cccc2C2=NCCN21 (stereo not given)
- IC50 [1]: 57.2 nM
- IC50 [2]: 58 nM

SMILES: OC1(c2ccccc2Cl)c2ccccc2C2=NCCN21 (stereo not given)
- IC50 [1]: 294 nM
- IC50 [2]: 770 nM
- Uptake/Binding ratio [3]: 2.6

SMILES: OC1(c2ccc(Cl)cc2)c2ccccc2C2=NCCCCN21 (stereo not given)
- IC50 [1]: 1.5 nM
- IC50 [2]: 3.4 nM
- Uptake/Binding ratio [3]: 2.3
- IC50 [5]: 1250 nM

SMILES: OC1(c2ccccc2)c2cc(Cl)ccc2C2=NCCN21 (stereo not given)
- IC50 [1]: 86.4 nM
- IC50 [2]: 55 nM
- Uptake/Binding ratio [3]: 0.6

SMILES: OC1(c2ccc(Br)cc2)c2ccccc2C2=NCCN21 (stereo not given)
- IC50 [1]: 2.6 nM
- IC50 [2]: 8.6 nM
- Uptake/Binding ratio [3]: 3.3

SMILES: OC1(c2ccc(F)cc2)c2cc(Cl)ccc2C2=NCCN21 (stereo not given)
- IC50 [1]: 52.8 nM
- IC50 [2]: 53 nM
- Uptake/Binding ratio [3]: 1

SMILES: OC1(c2ccc(Cl)c(Cl)c2)c2ccccc2C2=NCCCCN21 (stereo not given)
- IC50 [1]: 1.7 nM
- IC50 [2]: 0.26 nM
- Uptake/Binding ratio [3]: 0.2

SMILES: CC1(C)CN=C2c3ccccc3C(O)(c3ccc(Cl)cc3)N2C1 (stereo not given)
- IC50 [1]: 6.3 nM
- IC50 [2]: 1.7 nM
- Uptake/Binding ratio [3]: 0.3

SMILES: OC1(c2ccc(Cl)cc2)c2cc(F)ccc2C2=NCCN21 (stereo not given)
- IC50 [1]: 6.5 nM
- IC50 [2]: 15 nM
- Uptake/Binding ratio [3]: 2.3

SMILES: OC1(c2ccc(Cl)cc2)c2ccccc2C2=NCCN21 (stereo not given) [MAZINDOL]
- inhibition [7]: 60%
- IC50 [8]: 231 nM

SMILES: OC1(c2ccc(F)cc2)c2ccccc2C2=NCCN21 (stereo not given)
- IC50 [1]: 13.3 nM
- IC50 [2]: 25.4 nM
- Uptake/Binding ratio [3]: 1.9

SMILES: OC1(c2ccccc2F)c2ccccc2C2=NCCCN21 (stereo not given)
- IC50 [1]: 23.2 nM
- IC50 [2]: 89 nM
- Uptake/Binding ratio [3]: 3.8

SMILES: OC1(c2ccccc2)c2cc(F)ccc2C2=NCCN21 (stereo not given)
- IC50 [1]: 29.7 nM
- IC50 [2]: 78 nM
- Uptake/Binding ratio [3]: 2.6

SMILES: OC1(c2ccccc2)c2ccccc2C2=NCCCCN21 (stereo not given)
- IC50 [1]: 5.9 nM
- IC50 [2]: 11 nM
- Uptake/Binding ratio [3]: 2

SMILES: OC1(c2ccc(Cl)cc2)c2cc(Cl)c(Cl)cc2C2=NCCN21 (stereo not given)
- IC50 [1]: 13.6 nM

SMILES: OC1(c2cccc(F)c2)c2ccccc2C2=NCCCN21 (stereo not given)
- IC50 [1]: 2 nM
- IC50 [2]: 3.1 nM
- Uptake/Binding ratio [3]: 1.6

SMILES: OC1(c2ccc(Cl)c(Cl)c2)c2ccccc2C2=NCCN21 (stereo not given)
- IC50 [1]: 2.5 nM
- IC50 [2]: 1.4 nM
- Uptake/Binding ratio [3]: 0.6
